ChEMBL document CHEMBL5346974, “Discovery of 5-Phenylpyrazolopyrimidinone Analogs as Potent Antitrypanosomal Agents with In Vivo Efficacy” (J Med Chem, 2023)
The source made the active and inactive calls. The rule behind the calls is not given here.

Columns and labels:
Format in all cases: functional, organism-based
[1] = system: Trypanosoma brucei brucei; experiment: In vivo antitrypanosomal activity against Trypanosoma brucei brucei infected stage-I mouse model of HAT assessed as clearance of peripheral blood parasites at 50 mg/kg, po twice daily for 5 consecutive days; details: time 5.0 day
Procedure, shortened: (§1)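 Mice in groups of three were infected IP with 10^4 T. b. brucei Squib 427 […]. Parasitemia was checked by tail-vein blood microscopy up to 63 dpi, plus SL RNA qPCR on survivors.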

[2] = system: Trypanosoma brucei brucei; experiment: In vivo antitrypanosomal activity against Trypanosoma brucei brucei infected stage-I mouse model of HAT assessed as clearance of peripheral blood parasites at 50 mg/kg, po twice daily for 5 consecutive days measured for 60 days of post infection; details: time 60.0 day; procedure, shortened: as §1
[3] = system: Trypanosoma brucei brucei; experiment: In vivo antitrypanosomal activity against Trypanosoma brucei brucei infected stage-I po dosed mouse model of HAT assessed as clearance of parasitemia treated twice daily for 5 consecutive days; details: dose 6.25-50 mg/kg, time 5.0 day; procedure, shortened: as §1

SMILES	Activity [1]	Activity [2]	Activity [3]
Cc1ccc(C(=O)Nc2ccc(S(=O)(=O)O)c3cc(S(=O)(=O)O)cc(S(=O)(=O)O)c23)cc1NC(=O)c1cccc(NC(=O)Nc2cccc(C(=O)Nc3cc(C(=O)Nc4ccc(S(=O)(=O)O)c5cc(S(=O)(=O)O)cc(S(=O)(=O)O)c45)ccc3C)c2)c1	Active		
CC(C)c1n[nH]c2c(=O)[nH]c(-c3ccc(F)cc3)nc12		Active	Dose-Dependent Effect
